Measured values: ChEMBL document CHEMBL2057113, “Modern phenotypic drug discovery is a viable, neoclassic pharma strategy” (J Med Chem, 2012)
Structures can show the parent of a compound that is named as a salt. Active and inactive are the calls of the source. The calls are words filed in the database; no cut-off is given here.

Experiments:
[1] = Toxicity in endothelial precursor cells co-cultured with stromal precursor ADSC cells by total nuclei count detection based phenotypic drug discovery based assay
Procedure, shortened: (§1)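 384-well coculture of endothelial colony-forming cells (ECFC) with adipose-derived stromal cells (ADSC) at 37 °C, 5% CO2. Screening at 2 μM single point on CD31-positive cord area; actives retested in 10-point dose response, with CD31 cord area as cord formation read-out and total nuclei count as cytotoxicity read-out.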

[2] = system: U-87 MG; assay: In-vivo inhibition of angiogenesis in human U87MG cells xenografted in athymic nude Harlan mouse at 30 mg/kg, sc dosed twice daily for 3 days measured 3 days post dose by fluorescence microscopy; assay type: functional, organism-based; set-up: dose 30 mg/kg; details: U-87MG ATCC
Procedure, shortened: (§2)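 U87MG glioblastoma cells mixed 1:1 with Matrigel, 5.0 × 10^6 cells injected subcutaneously into right rear flank of female athymic nude mice; grown to mean 250 mm3, randomized by tumor volume and body weight (10/group). Dosing twice daily for 3 days: sc in 100% peanut oil, or oral gavage in 10% acacia. Tumors excised, zinc-Tris fixed, paraffin sectioned at 4 μm.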

[3] = Inhibition of cell migration in endothelial precursor cells by Oris cell migration kit based phenotypic drug discovery based assay; assay type: functional
[4] = target: Gamma-secretase (Homo sapiens) (UniProt Q96BI3+Q9NZ42+Q8WW43+P49768+Q92542+P49810); assay: Inhibition of human gamma secretase-expressed in HEK293 co-expressing human Notch-1 cells assessed as effect on enzyme-mediated Notch-1 processing up to 5 uM; assay type: cell-based
Procedure, shortened: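 HEK293 cells expressing a human Notch-1 construct lacking the extracellular ligand-binding domain (analogous to constitutively active mouse NotchΔE); γ-secretase cleavage detected with a mouse monoclonal antibody to the γ-secretase neoepitope of human Notch-1; tested up to 5 μM.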

[5] = Toxicity in human HeLa cells assessed as cell cycle arrest at G2M phase by flow cytometry based phenotypic drug discovery based assay
[6] = Inhibition of endothelial cord area formation in endothelial precursor cells by CD31 cord area detection based phenotypic drug discovery based assay; assay type: functional; procedure, shortened: as §1
[7] = target: Beta-secretase 1 (Homo sapiens, UniProt P56817); assay: Inhibition of human BACE1 using BACE1-IgG construct by labeled substrate hydrolysis detection assay
Procedure, shortened: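 Soluble human BACE activity: purified BACE-IgG ectodomain construct hydrolyzing a labeled peptide substrate.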

[8] = target: Gamma-secretase; assay: Inhibition of human gamma secretase expressed in HEK293 cells coexpressing human APP by soluble beta-APP detection based ELISA; assay type: cell-based
Procedure, shortened: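 HEK293 cells expressing recombinant human APP; soluble APPsβ production measured by ELISA with a mouse monoclonal antibody to the β-secretase neoepitope of hAPP.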

[9] = system: HEK293; assay: Inhibition of ACC expressed in HEK293 cells assessed as effect on incorporation of [14C]acetate into triacylglycerol; assay type: cell-based; details: Homo sapiens
Procedure, shortened: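 HEK293 cells moved from growth medium (DMEM, 10% FBS) into Opti-MEM containing compound in 0.2% DMSO for 1 h, then labeled with 30 μM [14C]acetate for 4 h. Cells washed, dissolved in Triton X-100 (0.175%) with basic ethanol/isopropanol at room temperature; labeled triacylglycerol extracted into heptane and counted by liquid scintillation.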

[10] = system: U-87 MG; assay: In-vivo inhibition of angiogenesis in human U87MG cells xenografted in athymic nude Harlan mouse at 10 mg/kg oral gavage dosed twice daily for 3 days measured 3 days post dose by fluorescence microscopy; assay type: functional, organism-based; set-up: dose 10 mg/kg; details: U-87MG ATCC; procedure, shortened: as §2

Beta-secretase 1, sequence (P56817 whole entry, the tested form may be a part): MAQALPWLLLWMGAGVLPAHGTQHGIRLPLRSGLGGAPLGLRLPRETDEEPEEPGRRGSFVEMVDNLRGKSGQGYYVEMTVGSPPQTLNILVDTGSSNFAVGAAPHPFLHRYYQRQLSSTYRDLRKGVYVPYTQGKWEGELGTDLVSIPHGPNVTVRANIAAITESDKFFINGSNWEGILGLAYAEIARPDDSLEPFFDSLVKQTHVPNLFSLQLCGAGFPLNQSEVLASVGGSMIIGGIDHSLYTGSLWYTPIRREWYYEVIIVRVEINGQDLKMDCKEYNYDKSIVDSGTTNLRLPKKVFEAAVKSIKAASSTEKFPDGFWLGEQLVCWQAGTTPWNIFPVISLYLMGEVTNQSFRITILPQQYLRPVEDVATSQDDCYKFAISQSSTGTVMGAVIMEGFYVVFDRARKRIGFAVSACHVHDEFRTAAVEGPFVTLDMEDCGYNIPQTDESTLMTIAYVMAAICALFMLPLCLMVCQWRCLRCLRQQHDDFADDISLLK

| Structure (SMILES) | IC50 [3] [µM] | inhibition [4] | EC50 [6] [µM] | IC50 [6] [µM] | IC50 [7] [µM] | IC50 [8] [µM] | EC50 [1] [µM] | inhibition [2] | EC50 [5] [µM] | IC50 [1] [µM] | inhibition [9] | inhibition [10] |
| --- | --- | --- | --- | --- | --- | --- | --- | --- | --- | --- | --- | --- |
| Cc1ccc(OCC(=O)N[C@H]2c3cc(NC(=O)[C@@H](C)Oc4ccc(C#N)cc4C)ccc3C[C@@H]2O)cc1 (mixture of isomers) | > 40 | inactive | 0.021 |  |  |  | > 10 | Active | > 10 |  |  |  |
| CCNC(=O)Nc1sc2ccccc2c1C(=O)N1CCC2(CC1)CC(=O)c1cc(-c3nccs3)ccc1O2 | 13 |  | 0.041 |  |  |  | > 10 |  | > 10 |  | Active |  |
| Cc1ccc(OCC(=O)N[C@H]2c3cc(NC(=O)COc4ccc(C#N)cc4C)ccc3C[C@H]2O)cc1 |  | inactive |  | 1.45 | 4 | > 5 |  |  |  | > 10 |  |  |
| CCN(CC)CCNC(=O)c1c(C)[nH]c(/C=C2\C(=O)Nc3ccc(F)cc32)c1C [SUNITINIB] | 13.6 |  |  | 0.0096 |  |  | > 10 |  | > 10 |  |  | Active |

Second part, led by results:

| IC50 [3] [µM] | inhibition [4] | EC50 [6] [µM] | IC50 [6] [µM] | IC50 [7] [µM] | IC50 [8] [µM] | Structure (SMILES) | EC50 [1] [µM] | inhibition [2] | EC50 [5] [µM] | IC50 [1] [µM] | inhibition [9] | inhibition [10] |
| --- | --- | --- | --- | --- | --- | --- | --- | --- | --- | --- | --- | --- |
| 16.7 |  |  | 0.00421 |  |  | CNC(=O)c1cc(Oc2ccc(NC(=O)Nc3ccc(Cl)c(C(F)(F)F)c3)cc2)ccn1 [SORAFENIB TOSYLATE] | 5.46 |  | > 10 |  |  |  |
|  | inactive |  | 0.022 | 0.142 | > 5 | Cc1ccc(OCC(=O)N[C@H]2c3cc(NC(=O)COc4ccc(C#N)cc4C)ccc3C[C@@H]2O)cc1 |  |  |  | > 10 |  |  |
|  | inactive |  | 2.5 | 13.6 | > 5 | Cc1ccc(OCC(=O)N[C@@H]2c3cc(NC(=O)COc4ccc(C#N)cc4C)ccc3C[C@H]2O)cc1 |  |  |  | > 10 |  |  |
|  | inactive |  | 9.1 | 45.6 | > 5 | Cc1ccc(OCC(=O)N[C@@H]2c3cc(NC(=O)COc4ccc(C#N)cc4C)ccc3C[C@@H]2O)cc1 |  |  |  | > 10 |  |  |
